Assay [1] deals with Delta-type opioid receptor (Rattus norvegicus, UniProt P33533). Description: Compound was evaluated for binding affinity against delta opioid receptor of rat forebrain using [3H]-DPDPE as the radioligand using competition binding assays.
Assay [2] concerns the target Kappa-type opioid receptor (Cavia porcellus, UniProt P41144). Nature of the assay: Compound was evaluated for binding affinity against Opioid receptor kappa 1 using as the radioligand using competition binding assays.
The species named for assay [3] is Cavia porcellus. Description: In vitro inhibition of electrically evoked contractions of the guinea pig ileum (GPI). Type of assay: functional. The procedure, abridged: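 Guinea pig ileum preparation, electrically stimulated; peptidase inhibitors (10 µM bestatin, 0.3 µM thiorphan) added to the tissue bath 5 min before each experiment. IC50 for inhibition of contractions taken from at least three replicates in tissues from different animals.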

For assay [4], the target named is T1, Opioid receptors; mu & delta (Homo sapiens) (UniProt P41143+P35372). Nature of the assay: Ki ratio which is the ratio of Ki of k opioid receptor to the Ki of mu opioid receptor to the Ki of delta opioid receptor; 1.3/1/27. The format is protein assay.
For a further assay, the target named is Mu-type opioid receptor (Rattus norvegicus, UniProt P33535). Nature of the assay: Compound was evaluated for binding affinity against Opioid receptor mu 1 of rat forebrain using [3H]DAMGO as the radioligand using competition binding assays.
The species entered for assay [5] is Cavia porcellus. Description: Relative potency against electrically evoked contractions of the guinea pig ileum(GPI). The format is functional. Further details: reference not given here.
Assay [6] has as its target T1, Opioid receptors; mu & delta (Homo sapiens). Description: Ki ratio which is the ratio of Ki of k opioid receptor to the Ki of mu opioid receptor to the Ki of delta opioid receptor; 1/1.3/92. The format is protein assay.
The target is the same in assay [7]. Description: Ki ratio which is the ratio of Ki of k opioid receptor to the Ki of mu opioid receptor to the Ki of delta opioid receptor; 1/2.2/47. Type of assay: protein assay.
The target is the same in assay [8]. Description: Ki ratio which is the ratio of Ki of k opioid receptor to the Ki of mu opioid receptor to the Ki of delta opioid receptor; 3.6/1/74. The format is protein assay.

The Ki is the dissociation constant of the complex between target and ligand, obtained from inhibition or displacement. As a reminder, the IC50 is the concentration needed to halve the response being measured. Turning to `CC[C@H](C)[C@H](NC(=O)[C@H](CCCN=C(N)N)NC(=O)[C@H](CCCN=C(N)N)NC(=O)[C@H](CN=C(N(C)C)N(C)C)NC(=O)[C@H](Cc1ccccc1)NC(=O)CNC(=O)[C@@H](CC(=O)O)NC(=O)[C@@H](N)Cc1ccc(O)cc1)C(=O)N[C@@H](CCCN=C(N)N)C(=O)N1CCC[C@H]1C(=O)N[C@@H](CCCCN)C(=O)N[C@@H](CC(C)C)C(=O)N[C@@H](CCCCN)C(N)=O`, the inhibition constant Ki worked out at 4.31 nM in assay [1], 0.21 nM in assay [2] and 0.16 nM on Mu-type opioid receptor. The compound further gave a concentration for half-maximal inhibition (IC50) in the assay filed under Cavia porcellus [3] of 0.46 nM. The Ki ratio entry in [4] was “mu/kappa/delta”. For the same compound, in the assay filed under Cavia porcellus [5], the Relative potency amounted to 48.
On to `CC[C@H](C)[C@H](NC(=O)[C@H](CCCN=C(N)N)NC(=O)[C@H](CCCN=C(N)N)NC(=O)[C@@H]1CCNC(=O)C[C@@H](NC(=O)[C@@H](N)Cc2ccc(O)cc2)C(=O)NCC(=O)N[C@@H](Cc2ccccc2)C(=O)N1)C(=O)N[C@@H](CCCN=C(N)N)C(=O)N1CCC[C@@H]1C(=O)N[C@@H](CCCCN)C(=O)N[C@@H](CC(C)C)C(=O)N[C@@H](CCCCN)C(N)=O`, for which, in assay [6], the Ki ratio entry was “kappa/mu/delta”.
`CC[C@H](C)[C@H](NC(=O)[C@H](CCCN=C(N)N)NC(=O)[C@H](CCCN=C(N)N)NC(=O)[C@H](CC(C)C)NC(=O)[C@H](Cc1ccccc1)NC(=O)CNC(=O)CNC(=O)[C@@H](N)Cc1ccc(O)cc1)C(=O)N[C@@H](CCCN=C(N)N)C(=O)N1CCC[C@H]1C(=O)N[C@@H](CCCCN)C(=O)N[C@@H](CC(C)C)C(=O)N[C@@H](CCCCN)C(N)=O` [listing 1 of 2 here]: the Relative potency in the assay filed under Cavia porcellus [5] is listed as 100.
Regarding `CC[C@H](C)[C@H](NC(=O)[C@H](CCCN=C(N)N)NC(=O)[C@H](CCCN=C(N)N)NC(=O)[C@H](CCCN=C(N(C)C)N(C)C)NC(=O)[C@H](Cc1ccccc1)NC(=O)CNC(=O)[C@@H](CC(=O)O)NC(=O)[C@@H](N)Cc1ccc(O)cc1)C(=O)N[C@@H](CCCN=C(N)N)C(=O)N1CCC[C@H]1C(=O)N[C@@H](CCCCN)C(=O)N[C@@H](CC(C)C)C(=O)N[C@@H](CCCCN)C(N)=O`, the Ki in [1] came to 14.2 nM; in assay [2] it was 0.36 nM; on Mu-type opioid receptor, 0.28 nM. Besides, it took 1.78 nM to reach half-maximal inhibition in the assay listed under Cavia porcellus [3] (IC50). For the same compound, the Relative potency in the assay listed under Cavia porcellus [5] is listed as 12.
As for `CC[C@H](C)[C@H](NC(=O)[C@H](CCCN=C(N)N)NC(=O)[C@H](CCCN=C(N)N)NC(=O)[C@H](CCN=C(N(C)C)N(C)C)NC(=O)[C@H](Cc1ccccc1)NC(=O)CNC(=O)[C@@H](CC(=O)O)NC(=O)[C@@H](N)Cc1ccc(O)cc1)C(=O)N[C@@H](CCCN=C(N)N)C(=O)N1CCC[C@H]1C(=O)N[C@@H](CCCCN)C(=O)N[C@@H](CC(C)C)C(=O)N[C@@H](CCCCN)C(N)=O`, the figures for the Ki (in assay [1]; in assay [2]; on Mu-type opioid receptor) were 7.52 nM, 0.14 nM and 0.32 nM, respectively. For the same compound, the IC50 in the assay listed under Cavia porcellus [3] came out at 0.18 nM. Further, the Relative potency in the assay filed under Cavia porcellus [5] turned out to be 122.
In turn, `CC[C@H](C)[C@H](NC(=O)[C@H](CCCN=C(N)N)NC(=O)[C@H](CCCN=C(N)N)NC(=O)[C@H](CC(C)C)NC(=O)[C@H](Cc1ccccc1)NC(=O)CNC(=O)CNC(=O)[C@@H](N)Cc1ccc(O)cc1)C(=O)N[C@@H](CCCN=C(N)N)C(=O)N1CCC[C@H]1C(=O)N[C@@H](CCCCN)C(=O)N[C@@H](CC(C)C)C(=O)N[C@@H](CCCCN)C(N)=O` [listing 2 of 2 here] registered a 50% inhibitory concentration (IC50) in the assay listed under Cavia porcellus [3] of 0.22 nM.
Turning to `CC[C@H](C)[C@H](NC(=O)[C@H](CCCN=C(N)N)NC(=O)[C@H](CCCN=C(N)N)NC(=O)[C@H](CC(C)C)NC(=O)[C@H](Cc1ccccc1)NC(=O)CNC(=O)[C@@H](CC(=O)O)NC(=O)[C@@H](N)Cc1ccc(O)cc1)C(=O)N[C@@H](CCCN=C(N)N)C(=O)N1CCC[C@H]1C(=O)N[C@@H](CCCCN)C(=O)N[C@@H](CC(C)C)C(=O)N[C@@H](CCCCN)C(N)=O` [listing 1 of 2 here], in the assay filed under Cavia porcellus [5], the Relative potency came out at 32.
Regarding `CC[C@H](C)[C@H](NC(=O)[C@H](CCCN=C(N)N)NC(=O)[C@H](CCCN=C(N)N)NC(=O)[C@@H]1CCNC(=O)C[C@@H](NC(=O)[C@@H](N)Cc2ccc(O)cc2)C(=O)NCC(=O)N[C@@H](Cc2ccccc2)C(=O)N1)C(=O)N[C@@H](CCCN=C(N)N)C(=O)N1CCC[C@H]1C(=O)N[C@@H](CCCCN)C(=O)N[C@@H](CC(C)C)C(=O)N[C@@H](CCCCN)C(N)=O` [listing 1 of 2 here], the values for the Ki (in assay [1]; in assay [2]; on Mu-type opioid receptor) were 12 nM, 0.13 nM and 0.17 nM, respectively. For the same compound, in the assay listed under Cavia porcellus [3], the half-inhibitory concentration (IC50) came to 0.23 nM.
`CC[C@H](C)[C@H](NC(=O)[C@H](CCCN=C(N)N)NC(=O)[C@H](CCCN=C(N)N)NC(=O)[C@@H]1CCNC(=O)C[C@@H](NC(=O)[C@@H](N)Cc2ccc(O)cc2)C(=O)NCC(=O)N[C@@H](Cc2ccccc2)C(=O)N1)C(=O)N[C@@H](CCCN=C(N)N)C(=O)N1CCC[C@H]1C(=O)N[C@@H](CCCCN)C(=O)N[C@@H](CC(C)C)C(=O)N[C@@H](CCCCN)C(N)=O` [listing 2 of 2 here] had a Relative potency in the assay filed under Cavia porcellus [5] of 96.
As for `CC[C@H](C)[C@H](NC(=O)[C@H](CCCN=C(N)N)NC(=O)[C@H](CCCN=C(N)N)NC(=O)[C@@H]1CNC(=O)C[C@@H](NC(=O)[C@@H](N)Cc2ccc(O)cc2)C(=O)NCC(=O)N[C@@H](Cc2ccccc2)C(=O)N1)C(=O)N[C@@H](CCCN=C(N)N)C(=O)N1CCC[C@@H]1C(=O)N[C@@H](CCCCN)C(=O)N[C@@H](CC(C)C)C(=O)N[C@@H](CCCCN)C(N)=O`, in [7], the Ki ratio result is recorded as “kappa/mu/delta”.
As to `CC[C@H](C)[C@H](NC(=O)[C@H](CCCN=C(N)N)NC(=O)[C@H](CCCN=C(N)N)NC(=O)[C@H](CC(C)C)NC(=O)[C@H](Cc1ccccc1)NC(=O)CNC(=O)[C@@H](CC(=O)O)NC(=O)[C@@H](N)Cc1ccc(O)cc1)C(=O)N[C@@H](CCCN=C(N)N)C(=O)N1CCC[C@H]1C(=O)N[C@@H](CCCCN)C(=O)N[C@@H](CC(C)C)C(=O)N[C@@H](CCCCN)C(N)=O` [listing 2 of 2 here], the Ki in assay [1] turned out to be 0.044 nM; in assay [2] it was 0.45 nM; at Mu-type opioid receptor it was 0.013 nM. The same compound came in with an IC50 in the assay listed under Cavia porcellus [3] of 0.46 nM.
On the same counts, the results for `CC[C@H](C)[C@H](NC(=O)[C@H](CCCN=C(N)N)NC(=O)[C@H](CCCN=C(N)N)NC(=O)[C@@H]1CNC(=O)C[C@@H](NC(=O)[C@@H](N)Cc2ccc(O)cc2)C(=O)NCC(=O)N[C@@H](Cc2ccccc2)C(=O)N1)C(=O)N[C@@H](CCCN=C(N)N)C(=O)N1CCC[C@H]1C(=O)N[C@@H](CCCCN)C(=O)N[C@@H](CC(C)C)C(=O)N[C@@H](CCCCN)C(N)=O` [listing 1 of 2 here] are 10.2 nM, 0.22 nM, 0.49 nM and 0.16 nM.
As for `CC[C@H](C)[C@H](NC(=O)[C@H](CCCN=C(N)N)NC(=O)[C@H](CCCN=C(N)N)NC(=O)[C@@H]1CCCNC(=O)C[C@@H](NC(=O)[C@@H](N)Cc2ccc(O)cc2)C(=O)NCC(=O)N[C@@H](Cc2ccccc2)C(=O)N1)C(=O)N[C@@H](CCCN=C(N)N)C(=O)N1CCC[C@H]1C(=O)N[C@@H](CCCCN)C(=O)N[C@@H](CC(C)C)C(=O)N[C@@H](CCCCN)C(N)=O`, the Ki in assay [1] was found to be 14.1 nM; in [2], 0.68 nM; at Mu-type opioid receptor, 0.19 nM. The compound also gave a concentration for half-maximal inhibition (IC50) in the assay filed under Cavia porcellus [3] of 0.4 nM. For the same compound, the Relative potency in the assay listed under Cavia porcellus [5] was determined as 55. Moreover, the Ki ratio entry in [8] is on record as “mu/kappa/delta”.
Compound `CC[C@H](C)[C@H](NC(=O)[C@H](CCCN=C(N)N)NC(=O)[C@H](CCCN=C(N)N)NC(=O)[C@@H]1CNC(=O)C[C@@H](NC(=O)[C@@H](N)Cc2ccc(O)cc2)C(=O)NCC(=O)N[C@@H](Cc2ccccc2)C(=O)N1)C(=O)N[C@@H](CCCN=C(N)N)C(=O)N1CCC[C@H]1C(=O)N[C@@H](CCCCN)C(=O)N[C@@H](CC(C)C)C(=O)N[C@@H](CCCCN)C(N)=O` [listing 2 of 2 here] registered a Relative potency in the assay filed under Cavia porcellus [5] of 138.

Values taken from ChEMBL document CHEMBL1128417, “Synthesis and opioid activity of conformationally constrained dynorphin A analogues. 1. Conformational constraint in the "message" sequence” (J Med Chem, 1995).
